The nature of experiment [1]: nonspecific flux increase, KCNQ1-free cells – parental CHO cells, counter-screen for KCNQ1 potentiator project (AID 493006;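 active means duplicate-averaged activation above buffer control mean plus 5 SD of those controls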;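 on activation: fluorescence ratio of max minus min over baseline after K+ and Tl+ depolarization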). To be noted: parental CHO-K1 cells, FluxOR thallium flux, at 10 µM; hits give high values. The method in brief:
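Benchmarks – buffer and R-L3 controls · Assay system – untransfected host CHO-K1 cells with FluxOR thallium dye · Measure – fluorescence change ratio scaled 0% buffer, 100% R-L3 · Technique – kinetic thallium-flux fluorescence · Timing – overnight 37 °C plating, 90 min RT dye, 20 min compound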

For experiment [2], the target named is Potassium voltage-gated channel subfamily KQT member 1 (Homo sapiens) (UniProt P51787). Briefly: enhancement of KCNQ1 channel thallium flux – FluxOR thallium flux, CHO cells, duplicates, confirmation (AID 493007;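 active means potentiation averaged over duplicate wells exceeding buffer-only control mean by more than 3 SD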;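 on outcome: cells depolarized by a potassium plus thallium sulfate stimulus after compound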). To be noted: KCNQ1 cell line, FluxOR thallium flux fluorescence, at 10 µM; hits give high values, % of reference activator effect, buffer zero. Summed up:
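Material: CHO cells stably expressing the KCNQ1 potassium channel / Times: dye 90 min then compound 20 min, both at room temperature / Detection: kinetic thallium influx fluorescence with FluxOR dye, 10 s baseline, 110 s post-stimulus / Benchmarks: buffer-only wells as 0% and R-L3 activator as 100% / Replicates: each compound tested in duplicate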

For experiment [3] the target is unchanged. Briefly: KCNQ1 activators by electrophysiology – IonWorks patch clamp, KCNQ1-CHO cells, orthogonal assay for KCNQ1 potentiator project, confirmation (AID 493184).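 On current potentiation: percent change of the same well's current before compound addition so 0% = no change.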 To be noted: automated patch clamp current, at 10 µM; hits give high values. Summed up: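 Probe or stimulus: depolarizing pulse to +40 mV from -90 mV; Material: CHO cells carrying KCNQ1; Compound: one dose, 10 µM final; Signal: automated voltage clamp, amphotericin B perforated patch; Read-out basis: percent current increase versus pre-compound level; Buffer or medium: pH 7.4 external bath; Replication: duplicates.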
A general note: In patch-clamp work, channel activity is measured electrically.

Experiment [4] concerns the target Potassium voltage-gated channel subfamily KQT member 2 (Rattus norvegicus) (UniProt O88943). Briefly: KCNQ2 thallium flux enhancement – KCNQ2-CHO-K1 cells, selectivity assay for KCNQ1 potentiator project (AID 493009;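 active means mean duplicate potentiation above the buffer control mean plus 5 SD of buffer wells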;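 further: assay conditions were tuned for KCNQ1 rather than KCNQ2 modulators; signal is max minus min fluorescence divided by baseline after thallium stimulus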). The following applies: FluxOR thallium flux fluorescence, at 10 µM; hits give high values, scaled: buffer 0, activator control 100.
Experiment [5] concerns the target T1, Potassium voltage-gated channel subfamily E member 1 (Homo sapiens) + Potassium voltage-gated channel subfamily KQT member 1 (Homo sapiens) (UniProt P15382+P51787). The experiment can be described thus: KCNQ1-E1 channel activation – thallium flux, CHO-K1 KCNQ1/E1 cells, selectivity assay for KCNQ1 potentiator project, confirmation (AID 493186;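 active means mean duplicate activation above the buffer control mean plus 5 SD of those controls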). The following applies: FluxOR thallium flux, at 10 µM; hits give high values. Summed up:
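system = KCNQ1/E1-expressing stable CHO-K1 cell line | doses = single compound concentration per well | times = dye 90 min, compound 20 min, room temperature | measured by = FluxOR Tl+ flux fluorescence, kinetic read | evaluation = fluorescence rise relative to baseline, as percent of R-L3 response above buffer | controls = buffer and R-L3 | replicates = duplicate wells per compound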

The target in experiment [6] is Potassium voltage-gated channel subfamily KQT member 1 (Homo sapiens) (UniProt P51787). The experiment can be described thus: blockers of human KCNQ1 channel – cell-based, Tl flux, duplicate, confirmation (AID 588353;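 active means primary screen active, with duplicate mean exceeding buffer control mean plus 3 SD of buffer wells, cut at about 28% in these data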;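 further: 0% = buffer control ratio and 100% = XE991 inhibitor control ratio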). The following applies: KCNQ1 cell line, FluxOR thallium flux fluorescence, at 10 µM, hits give high values. The method in brief: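 Assay system – KCNQ1 CHO cells · Probe or stimulus – Tl2SO4 plus K2SO4 stimulus, each 12.5 mM in 5x stock · Times – dye loading 90 min, compound 20 min, both room temperature · Signal – kinetic FluxOR thallium-sensitive dye fluorescence, 10 s baseline, 110 s post-stimulus · Measure – percent inhibition of fluorescence change ratio, scaled buffer to XE991 · Repeats – duplicate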
Sequence of Potassium voltage-gated channel subfamily KQT member 1 (Homo sapiens) (P51787 whole entry, looked up): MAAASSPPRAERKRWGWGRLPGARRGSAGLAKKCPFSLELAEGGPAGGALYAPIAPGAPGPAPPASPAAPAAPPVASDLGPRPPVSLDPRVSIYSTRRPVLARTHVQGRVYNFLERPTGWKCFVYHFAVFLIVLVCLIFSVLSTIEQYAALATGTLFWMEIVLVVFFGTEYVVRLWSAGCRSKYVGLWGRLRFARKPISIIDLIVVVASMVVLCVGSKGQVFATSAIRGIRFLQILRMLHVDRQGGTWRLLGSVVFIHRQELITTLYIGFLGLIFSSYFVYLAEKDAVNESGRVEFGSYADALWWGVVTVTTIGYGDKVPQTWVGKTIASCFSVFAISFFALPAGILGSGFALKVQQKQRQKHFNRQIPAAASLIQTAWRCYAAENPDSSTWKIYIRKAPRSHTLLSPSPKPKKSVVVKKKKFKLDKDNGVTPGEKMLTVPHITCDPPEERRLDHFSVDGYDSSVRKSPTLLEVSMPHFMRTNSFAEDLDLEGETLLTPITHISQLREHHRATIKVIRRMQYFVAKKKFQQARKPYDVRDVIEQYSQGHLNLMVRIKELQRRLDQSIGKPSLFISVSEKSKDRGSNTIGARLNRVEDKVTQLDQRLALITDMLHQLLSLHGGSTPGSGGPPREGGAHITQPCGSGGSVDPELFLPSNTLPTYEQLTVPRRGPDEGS

Experiment [7] is described as follows: nonspecific activity in CHO-K1 cells without KCNQ1 – parental CHO cells, Tl flux, counter-screen for KCNQ1 inhibitor project (AID 588366;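 active means mean of duplicate thallium-flux fluorescence ratios in parental host cells more than 5 SD below the buffer control mean, cut at about 0.38 in these data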;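 further: ratio is peak minus minimum fluorescence divided by baseline fluorescence; actives read low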). To be noted: parental CHO-K1, FluxOR thallium flux fluorescence ratio; at 10 µM; hits give low values; zero means no signal rise above baseline. Summed up: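 System: parental CHO-K1 cells lacking KCNQ1 channel expression. Probe or stimulus: depolarizing K2SO4 plus Tl2SO4 stimulus, each 12.5 mM in 5x stock. Times: 90 min dye load, 20 min compound, room temperature. Measured by: real-time thallium-sensitive FluxOR dye fluorescence reading. Read-out: baseline-normalized fluorescence amplitude ratio, averaged over duplicates. Repeats: duplicates.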
(In general: The purpose of a counterscreen is to sort out artefacts and off-target activity.)

Experiment [8] has as its target Potassium voltage-gated channel subfamily KQT member 1 (Homo sapiens) (UniProt P51787). Briefly: block of human KCNQ1 potassium current – cell-based, automated electrophysiology, orthogonal assay, confirmation (AID 624120;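 active means KCNQ1 current drop exceeding 3 SD of negative control wells, seen in both duplicate runs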). The following applies: KCNQ1-CHO cells, automated patch clamp current; at 10 µM. Summed up:
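Material: CHO cells expressing human KCNQ1 potassium channel; replication: duplicates; probe or stimulus: voltage stimulus of 2,000 ms steps to +40 mV, -80 mV holding; measured by: automated perforated-patch voltage clamp using amphotericin B; medium: pH 7.4 external buffer; dosing: single test compound dose of 10 µM final; read-out: steady-state current change vs pre-compound, percent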

The target of experiment [9] is Potassium voltage-gated channel subfamily KQT member 2 (Rattus norvegicus) (UniProt O88943). The experiment can be described thus: block of rat KCNQ2 potassium channel – cell-based, selectivity assay for KCNQ1 inhibitor project (AID 651746;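 active means mean percent inhibition of the KCNQ2 thallium signal more than 5 SD above the buffer-only control wells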;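 further: 0% = buffer control wells and 100% = XE-991 inhibitor control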). To be noted: KCNQ2 cells, FluxOR thallium flux fluorescence, at 10 µM; hits give high values.
Sequence of Potassium voltage-gated channel subfamily KQT member 2 (Rattus norvegicus) (O88943 whole entry, looked up): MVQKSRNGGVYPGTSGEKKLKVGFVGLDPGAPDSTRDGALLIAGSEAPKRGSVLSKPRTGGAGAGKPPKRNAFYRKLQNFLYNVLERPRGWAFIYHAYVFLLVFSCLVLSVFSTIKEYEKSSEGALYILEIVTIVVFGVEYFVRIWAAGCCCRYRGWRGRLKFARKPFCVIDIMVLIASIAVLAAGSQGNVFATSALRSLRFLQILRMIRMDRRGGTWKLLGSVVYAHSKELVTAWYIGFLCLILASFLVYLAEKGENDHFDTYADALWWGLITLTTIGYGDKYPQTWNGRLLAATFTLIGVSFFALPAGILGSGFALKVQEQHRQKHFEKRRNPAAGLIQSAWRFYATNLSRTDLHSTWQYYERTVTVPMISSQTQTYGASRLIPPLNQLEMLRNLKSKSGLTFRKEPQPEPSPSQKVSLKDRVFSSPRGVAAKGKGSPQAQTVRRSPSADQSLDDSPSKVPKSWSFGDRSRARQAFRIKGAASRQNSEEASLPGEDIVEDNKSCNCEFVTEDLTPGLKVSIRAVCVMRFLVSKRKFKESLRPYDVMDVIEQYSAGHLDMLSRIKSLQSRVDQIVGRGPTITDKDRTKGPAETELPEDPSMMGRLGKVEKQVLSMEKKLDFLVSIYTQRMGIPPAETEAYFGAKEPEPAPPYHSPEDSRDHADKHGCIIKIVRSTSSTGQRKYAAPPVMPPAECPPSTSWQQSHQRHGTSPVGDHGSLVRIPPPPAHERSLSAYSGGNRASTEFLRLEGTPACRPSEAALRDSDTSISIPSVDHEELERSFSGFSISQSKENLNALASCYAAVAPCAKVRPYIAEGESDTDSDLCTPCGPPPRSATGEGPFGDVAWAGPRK
The target in experiment [10] is T1, Potassium voltage-gated channel subfamily E member 1 (Homo sapiens) + Potassium voltage-gated channel subfamily KQT member 1 (Homo sapiens). The experiment can be described thus: block of human IKs channel complex – CHO-K1 cells, thallium flux, FluxOR, selectivity assay for KCNQ1 inhibitor project (AID 652147;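 active means mean percent inhibition of duplicate wells above the buffer-only control mean plus 3 SD of those controls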;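 on inhibition: 0% = buffer only wells and 100% = XE-991 inhibitor control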). The following applies: KCNQ1/KCNE1 cells, FluxOR thallium flux fluorescence, at 10 µM; hits give high values. Summed up: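 Test system: cells expressing KCNQ1/KCNE1 channels; Probe or stimulus: Tl2SO4 plus K2SO4 stimulus, each 12.5 mM in 5x stock; Times: 20 min compound pre-incubation at room temperature; Technique: kinetic FluxOR thallium-sensitive fluorescence, 1 Hz sampling, 150 s post-stimulus.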

As usually defined, the inhibition is the drop in the measured response relative to a control, in per cent.

Values without a mark were called inactive. Some of the results follow. Active and inactive are the calls of the source.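 How the source made its calls, unless noted: active means current rise at least 3 SD above the untreated control mean in each of two repeat wells; inactive means the rest.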

T1 sequence (P51787 whole entry, looked up): as the sequence (P51787 whole entry, looked up) above

As for `CN(Cc1cccnc1)C(=O)Cc1ccc(NS(=O)(=O)c2cccc(C(F)(F)F)c2)cc1`, the result in experiment [1], in [2] and in experiment [3] was inactive.
For `O=C(N1CCOCC1)N1CCC(n2nnc3ccccc32)CC1`, the result in experiment [1], in experiment [2] and in experiment [3] was inactive.
Turning to `Cc1cccc(-n2c(=S)[nH]c3c(oc4ccccc43)c2=O)c1`, the activation in experiment [1] is 139% (active). The result in experiment [2] and in experiment [3] was inactive.
For the compound `Cn1c(N/N=C/c2cccs2)cc(=O)n(C)c1=O`, the outcome in experiment [1], in [2] and in [3] was inactive.
For the compound `N#Cc1ccc2ccn(CC(=O)NCc3ccccc3)c2c1`, the outcome in experiment [1], in [2] and in experiment [3] was inactive.
For the compound `COCC(=O)NC1CC2CCC(C1)N2C(=S)Nc1ccccc1C(=O)OC` (stereo unspecified), the result in experiment [1], in experiment [2] and in experiment [3] was inactive.
In the case of `Cc1ccc(-n2c(-c3ccc(Cl)cc3)n[nH]c2=S)c(C)c1`, the outcome in [1], in experiment [2] and in [3] was inactive.
With `S=c1[nH]cnc2scc(-c3ccc(Br)cc3)c12`, the outcome in experiment [1], in experiment [3] and in [5] was inactive. Moreover, the potentiation in experiment [2] was 32.5% (active); in experiment [4], 147% (active).
Take `Cc1cc(OC(=O)c2cc(Cl)ccc2Cl)c([N+](=O)[O-])c(=O)[nH]1`: the outcome in experiment [1], in experiment [2] and in experiment [3] was inactive.
Regarding `COc1cccc2c1C(=O)C=C(C)C2=O`, the result in [1], in experiment [2] and in experiment [3] was inactive.
Regarding `O=C(NNc1c2ccccc2nc2ccccc12)c1ccccc1Cl`, the result in experiment [1], in experiment [2] and in experiment [3] was inactive.
`Cc1ccc(/C=C2\SC(=S)N(NS(=O)(=O)c3ccc(C)cc3)C2=O)cc1`: the result in experiment [1] and in [5] was inactive. The potentiation in experiment [2] is 25.5% (active). Moreover, in experiment [3], the current potentiation is 21.1% (active).
For `CCN(CC)CC(=O)Nc1sc2c(c1C(=O)c1ccccc1C)CCC2`, the inhibition in experiment [6] is 104% (active); in [9] it was 89% (active); in experiment [10], 168% (active). Also, the fluorescence ratio (Tl flux) in [7] is 0.444. For the same compound, the outcome in [8] was inactive.
For the compound `COc1ccc(O)c(C(=O)c2cnn(-c3ccc(Cl)cc3)c2)c1`, the result in experiment [1], in experiment [2] and in experiment [3] was inactive.
In the case of `COCC(=O)Nc1nnc(SCC(=O)N2C(C)CCCC2C)s1` (stereo unspecified), the outcome in experiment [1], in experiment [2], in experiment [3] and in [5] was inactive.
Consider `Cc1ccc(C)c(NC(=S)NNC(=O)c2csc(C(C)C)c2)c1`, for which the activation in experiment [1] was 162% (active). In addition, in [2], the potentiation is 55.5% (active). For the same compound, the result in [3] was inactive.
`Cn1nccc1C(=O)NC1CCCc2c1cnn2-c1ccc(F)cc1F` (stereo unspecified): the inhibition in [6] was 90% (active); in experiment [9] it was 60.3% (active). Further, the fluorescence ratio (Tl flux) in experiment [7] was 0.47. For the same compound, the compound was classed as inactive in [8] and in experiment [10].
Take `O=C(NC(=S)NC1CCCc2ccccc21)c1ccc(F)cc1` (stereo unspecified): the result in experiment [1], in [3] and in [5] was inactive. In addition, the potentiation in experiment [2] is 19.5% (active).
With `CC(C)COc1ccc(-c2nn(-c3ccccc3)cc2C(=O)Nc2nccs2)cc1`, the result in experiment [1], in [2], in experiment [3] and in [5] was inactive.
Turning to `S=C(NCC1CCCO1)N1CCN(c2ccc(Cl)c(Cl)c2)CC1` (stereo unspecified), the inhibition in [6] is 101% (active); in experiment [9], 76% (active). In addition, the fluorescence ratio (Tl flux) in experiment [7] was 0.501. Further, in [8], the call was active. The result in experiment [10] was inactive.
Turning to `Cc1ccc(-c2nn(-c3ccccc3)cc2/C=N/n2c(-c3cccs3)n[nH]c2=S)cc1`, the outcome in [1], in experiment [3] and in experiment [5] was inactive. Further, the potentiation in experiment [2] was 23% (active).
Turning to `O=C(OCc1ccccc1)C1=NNC2C(=O)N(c3ccccc3)C(=O)C12` (stereo unspecified), the result in [1], in experiment [2], in experiment [3] and in experiment [5] was inactive.
Turning to `O=C(NC(=S)Nc1ccc(Br)cn1)c1cccs1`, the result in experiment [1], in experiment [2] and in experiment [3] was inactive.
As to `O=C(c1ccc(COc2c(F)c(F)cc(F)c2F)o1)N1CCN(c2ccc(Cl)cc2)CC1`, the result in experiment [1], in experiment [2] and in experiment [3] was inactive.
Turning to `COC(=O)c1ccc(CNC(=O)CSc2nc3sc(C)c(C)c3c(=O)n2C)o1`, the activation in [1] was 268% (active). In addition, the potentiation in experiment [2] was 89.5% (active). Further, the outcome in experiment [3] was inactive.
With `O=C(NC(=S)Nc1nc2c(ccc3ccccc32)s1)c1cccs1`, the outcome in experiment [1], in [3] and in experiment [5] was inactive. The potentiation in [2] was 81% (active).
As to `COc1ccc(/C=C(\NC(=O)c2cccs2)C(=O)N2CCOCC2)cc1OC`, the activation in experiment [1] was 137% (active). In experiment [2], the potentiation was 29.5% (active). In [3], the outcome was inactive.
Take `CNCCC=C1c2ccccc2CCc2ccccc21`: the activation in experiment [1] was 150% (active). In experiment [2], the potentiation was 76% (active). Further, the outcome in [3] was inactive.
Take `CCS(=O)(=O)N1Cc2ccccc2CC1C(=O)Nc1cccc(S(=O)(=O)N(C)C)c1` (stereo unspecified): the outcome in experiment [1], in experiment [2], in [3] and in [5] was inactive.
As to `CCCCNC(=O)CNC(=O)c1nn(-c2ccc(OC)cc2OC)c(=O)c2ccccc12`, the outcome in experiment [1], in experiment [2] and in experiment [3] was inactive.
On to `CCOC(=O)CS(=O)(=O)c1nc(-c2ccc(F)cc2)cc(C(F)(F)F)n1`, for which the outcome in experiment [1], in [2] and in [3] was inactive.
Consider `Cc1cccc(N2CCN(C(=O)c3cnn4c(C(F)F)cc(-c5ccccc5)nc34)CC2)c1C`, for which the inhibition is 146% (active) in experiment [6] and 115% (active) in experiment [9]. The fluorescence ratio (Tl flux) in experiment [7] is 0.416. Besides, the result in experiment [8] was inactive.
Consider `COC(=O)c1ccc(CSc2nnc(SCc3ccc(C(=O)OC)o3)s2)o1`, for which the result in [1], in [2] and in experiment [3] was inactive.

Values taken from PubChem BioAssay.
